Compound activity (PubChem)
Sampled rows, rich in hits. Any-hit rate of the full collection: about 6.4%.
GRIN3A LBD mod: modulators (binders) of human NR3A ligand-binding domain | 2.5% of 340,000 active | Tm shift relative to glycine control, % at 25 µM | NR3A LBD differential scanning fluorimetry, Tm shift; 0% = protein alone, 100% = glycine-bound protein | AID 1259313;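 active means melting temperature shift of at least 10% of the positive control shift, at one fixed dose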
MPTP inh: permeability transition pore inhibition; isolated mouse mitochondria, Ca2+ swelling absorbance, 30 min; inhibition, % at 10 µM; 1.4% of 360,000 active; AID 602449;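 active means inhibition of 50% or more, scaled per plate between neutral and stimulator controls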
WT yeast gro inh: growth inhibition of WT yeast, mitochondrial fusion screen | mitochondrial fusion phenotypic screen, WT strain | inhibition, % at 10 µM | 2.1% of 190,000 active | AID 1362; in the data active means inhibition above about 58%; tested in S. cerevisiae
CHOP inh: inhibitors of CHOP induction in ER stress response. 3.8% of 220,000 active. inhibition, % at 10 µM. CHO-K1 CHOP-promoter luciferase, tunicamycin-induced, 15-18 h;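 active means compounds that reduced the stress-induced luciferase reporter signal by more than about 70% of percent inhibition, limit read from the data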
EBV gp42 block: inhibitors of Epstein-Barr virus glycoprotein 42 | AID 1085 | 0.42% of 220,000 active | Q1HVG2 | Fluorescence polarization binding assay, mP read-out | inhibition, % (tested at 21.74 µM); in the data active means inhibition above about 50%
Target sequence (Q1HVG2 whole entry, looked up): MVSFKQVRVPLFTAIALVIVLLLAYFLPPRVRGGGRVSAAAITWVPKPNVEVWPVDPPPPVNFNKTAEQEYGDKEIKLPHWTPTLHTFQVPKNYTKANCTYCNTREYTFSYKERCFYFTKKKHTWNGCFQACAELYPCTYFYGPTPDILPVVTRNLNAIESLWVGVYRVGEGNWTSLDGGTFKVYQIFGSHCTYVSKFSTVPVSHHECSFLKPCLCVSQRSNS
Tb MetRS inh: blocks T. brucei methionyl-tRNA synthetase activity; purified T. brucei MetRS, ATP depletion, Kinase-Glo luminescence; inhibition, % at 11.9 µM; 0.4% of 360,000 active; AID 624268;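 active means inhibition above a per-plate cutoff of the control wells' mean inhibition plus 3 SD, cut at about 5.5% in these data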
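Dosing: 11.9 µM single point; system: parasite MetRS enzyme; technique: luminescence of leftover ATP; times: 15 min enzyme-compound preincubation, 2 h reaction, 10 min detection, 25 °C; replicates: each compound tested once; read-out basis: percent inhibition relative to median high and low control wells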
Each line names hits and unclear results; the compound was inactive in the other large screens.

COc1ccc(NC(=O)C2CCN(S(=O)(=O)c3c(C)noc3C)CC2)cc1Cl	GRIN3A LBD mod 16
Cc1ccc2nc(NC(=O)C3CCCN(S(=O)(=O)c4cccc5nsnc45)C3)sc2c1 (configuration not stated)	WT yeast gro inh 64.6
CCC(C)N(C(=O)COC(=O)CNC(=O)c1ccccc1F)C1CCS(=O)(=O)C1 (configuration not stated)	none
COc1ccc(NC(=O)CSc2ccc3c(c2)OCCO3)cc1OC	WT yeast gro inh 86
CN(C)c1ccc(C(=O)OCC(=O)Nc2ccc(S(N)(=O)=O)cc2)cc1	none
CC1Cc2ccccc2N1C(=O)CSc1nnc2c(n1)[nH]c1ccc(F)cc12 (configuration not stated)	GRIN3A LBD mod 22
CCn1cc(C(=O)NCCc2ccc(Cl)cc2)c(=O)c2cc(S(=O)(=O)N(C)C)ccc21	GRIN3A LBD mod 21.8 (no result: WT yeast gro inh, CHOP inh, EBV gp42 block)
Cc1ccc(C(=O)Nc2ccc(OCc3ccccc3)cc2)cc1[N+](=O)[O-]	GRIN3A LBD mod 28
CCOc1cc(/C=N\NC(=O)CN2CCOCC2)ccc1OCc1ccc(F)cc1	none
Cc1ccc(NC(=O)CCSc2nnnn2-c2ccc3c(c2)OCO3)cc1C	CHOP inh 73
COc1ccc([N+](=O)[O-])cc1/C=N/Nc1nc(N2CCCCC2)nc(N2CCCCC2)n1	GRIN3A LBD mod 29
C[N+](C)(C)CC(=O)N1CCN(c2ccc3ccccc3n2)CC1	none (no result: WT yeast gro inh, CHOP inh, EBV gp42 block)
O=C(Nc1cccnc1)C1(c2ccccc2)CCCC1	none
Nc1cc(S(=O)(=O)Nc2ccccc2Cl)ccc1N1CCCC1	none (no result: WT yeast gro inh)
O=C(CSc1nnc2c(n1)[nH]c1ccc(F)cc12)N1CCOCC1	none
O=C(N=C1SC2CS(=O)(=O)CC2N1Cc1ccc(F)cc1)C1CCCO1 (configuration not stated)	none (no result: WT yeast gro inh, CHOP inh, EBV gp42 block)
Oc1ccc(/C=N/Nc2cc(N3CCOCC3)nc(N3CCOCC3)n2)cc1O	none
Cc1[nH]c2ccccc2c1C(=O)/C=C/c1ccccc1Cl	GRIN3A LBD mod 27.2, CHOP inh 90.1
c1ccc(-c2nn3c(C4CCCCC4)nnc3s2)cc1	CHOP inh 77.9
Cc1ccc2nc(/C(C#N)=C/c3ccc(O)c(O)c3)[nH]c2c1	GRIN3A LBD mod 19 (no result: WT yeast gro inh, CHOP inh, EBV gp42 block)
Cc1nc2c(sc(=S)n2Cc2ccco2)c(=O)n1CC(=O)Nc1ccc(F)cc1	GRIN3A LBD mod 14 (no result: WT yeast gro inh, CHOP inh, EBV gp42 block)
Cc1cc(OC(C)C)nc(-c2ccccc2O)n1	none
O=C(NCc1cccnc1)/C(=C/c1ccc(-c2ccc(Cl)cc2)o1)S(=O)(=O)c1ccccc1	CHOP inh 104
COc1ccc(OC)c(C(=O)CSc2nnc(-c3ccc(OC)c(OC)c3)o2)c1	CHOP inh 80 (no result: GRIN3A LBD mod, MPTP inh, Tb MetRS inh)
Cn1c(=O)[nH]c(=O)c2c1nc(N1CCCCCC1)n2CCCSc1nc2ccccc2o1	CHOP inh 95
Cc1cc(Cl)cc(Br)c1OCCNCC(C)O (configuration not stated)	none
O=S(Cc1ccccc1)CC(O)(c1ccc(Cl)cc1)c1ccc(Cl)cc1 (configuration not stated)	CHOP inh 85
O=S(=O)(O)c1cc(O)c2c(O)c(N=Nc3cc(Cl)ccc3O)c(S(=O)(=O)O)cc2c1	Tb MetRS inh 18 (no result: WT yeast gro inh, CHOP inh, EBV gp42 block)
O=C(COc1cccc(NC(=O)c2cccc([N+](=O)[O-])c2)c1)c1ccc(F)cc1	none
Cc1ccc(S(=O)(=O)NCCC(=O)Nc2ccc(Cl)c(Cl)c2)cc1C	GRIN3A LBD mod 13
CCOC(=O)c1cc(-c2cccc([N+](=O)[O-])c2)n[nH]1	GRIN3A LBD mod 33
O=C(O)c1ccc(-c2ccccc2C(F)(F)F)o1	none
Cc1cc(NC(=O)c2ccccc2)n(C)n1	none (no result: WT yeast gro inh, CHOP inh, EBV gp42 block)
COc1cccc(NC(=O)C(c2ccccc2)N2CCCCC2)c1 (configuration not stated)	none
O=C1CC(c2ccccc2)CC(=O)C1Sc1ccc(Cl)cc1 (configuration not stated)	GRIN3A LBD mod 15
CC1CCCCN1C(=O)COC(=O)C1CCN(S(=O)(=O)c2ccc(Cl)c(C(F)(F)F)c2)CC1 (configuration not stated)	GRIN3A LBD mod 21 (no result: WT yeast gro inh, CHOP inh, EBV gp42 block)
Cc1cc(=O)[nH]c2ccc(S(=O)(=O)NCc3ccccc3)cc12	none (no result: WT yeast gro inh, CHOP inh, EBV gp42 block)
CCOc1ccc(NC(=O)NCC2CCN(c3ccc(OC)cc3)C2)cc1 (configuration not stated)	CHOP inh 76
CCOC(=O)CSc1nc2nc(C)cc(C)n2n1	CHOP inh 83.5
Cc1nc2ccccn2c1C(=O)NCc1ccc2c(c1)OCO2	none
CCc1nnc(NC(=O)CSc2nc(-c3ccccc3)nc3ccccc23)s1	CHOP inh 90
NS(=O)(=O)c1ccc(CNC(=O)c2ccc(Cl)c(S(=O)(=O)NCc3ccccc3)c2)cc1	none (no result: WT yeast gro inh, CHOP inh, EBV gp42 block)
CCCN(c1ccc(OCC)cc1)c1ncnc2nc[nH]c12	none
CC(C)C(NS(=O)(=O)c1cccc2nsnc12)C(=O)Nc1nc2ccc(Cl)cc2s1 (configuration not stated)	WT yeast gro inh 61.6, CHOP inh 88.5
Cc1noc(C)c1S(=O)(=O)Nc1ccc(C(=O)NCc2ccccc2)cc1	none
C=CCc1cc(C=O)cc(OCC)c1OCc1ccc(Cl)cc1	CHOP inh 71
CCOc1ccc(C2CC(c3c(O)c4ccccc4oc3=O)=NN2c2ccccc2)cc1OC (configuration not stated)	EBV gp42 block 141
CCOC(=O)C1CCN(C(=O)Cn2ncc3c([nH]c4ccccc43)c2=O)CC1	GRIN3A LBD mod 13 (no result: WT yeast gro inh, CHOP inh, EBV gp42 block)
COc1cccc(/C=N/NC(=O)CC2C(=O)NN=C2C)c1O (configuration not stated)	none
COCC(=O)Nc1nnc(-c2ccc(C(C)(C)C)cc2)s1	WT yeast gro inh 70
CCOC(=O)c1sc(NC(=O)CSc2ncn(-c3ccccc3)n2)nc1C	none
CCn1c(-c2csc3c2CCCC3)n[nH]c1=S	none
O=C(O)/C=C/c1ccc([N+](=O)[O-])o1	none
Cc1ccc(S(=O)(=O)N2CCN(C(=O)COC(=O)COc3ccc(Cl)cc3)CC2)c(C)c1	none (no result: WT yeast gro inh, CHOP inh, EBV gp42 block)
CC(=O)Oc1ccc2c(=O)c(Oc3ccccc3)coc2c1OC(C)=O	none
O=C(Nc1nc(-c2ccccc2)cs1)c1ccc(N2CCOCC2)c([N+](=O)[O-])c1	CHOP inh 79
N#Cc1c(C(F)(F)F)cc(-c2ccccc2)nc1SCC(=O)Nc1sc2c(c1C#N)CCC2	GRIN3A LBD mod 10, CHOP inh 74
Cc1cccc(NC(=S)N=Nc2c(O)[nH]c3ccccc23)c1	WT yeast gro inh 59, CHOP inh 87
COc1ccc(C2C=C(c3ccc(Br)cc3)Nc3nc(N4C(=O)CCC4=O)nn32)cc1 (configuration not stated)	GRIN3A LBD mod 13, EBV gp42 block 68
Cc1ccccc1NC(=O)c1ccc(NS(=O)(=O)c2cc(C(C)(C)C)cc(C)c2C)cc1	GRIN3A LBD mod 12.9
CC(=O)Nc1ccc(NC(=O)c2ccc(NC(=O)c3ccccc3)cc2)cc1	GRIN3A LBD mod 27.9 (no result: WT yeast gro inh, CHOP inh, EBV gp42 block)
COc1ccc(-c2c(NCCc3ccccc3)c(=O)c2=O)cc1	none (no result: WT yeast gro inh, CHOP inh, EBV gp42 block)
Clc1cccc(Cc2c(C3CCCCC3)nc3c4ccccc4ccn23)c1	none (no result: GRIN3A LBD mod, WT yeast gro inh, CHOP inh, EBV gp42 block)
Cc1onc(-c2ccccc2)c1C(=O)Nc1nc2c(s1)C(=O)CC(C)(C)C2	none
